Measurements: ChEMBL document CHEMBL4513216, “Probing the Open Global Health Chemical Diversity Library for Multistage-Active Starting Points for Next-Generation Antimalarials” (ACS Infect Dis, 2020)

Experiment: Toxicity liver stage against HepG2, at 10uM
Format: cell-based
Set-up: test concentration 10 uM, cell line HepG2-A16-CD81EGFP
Details: human, HepG2-A16-CD81EGFP cells; read-out: INHIBITION
How it was run: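 Uninfected HepG2-A16-CD81EGFP cells, 3 × 10^3 per well, 1536-well, plated on prespotted compound at 10 μM final, parasite-free screening media added to match infected plates; puromycin 10 μM positive, DMSO 0.5% negative; run in parallel with 48 h PbLuc assay at 37 °C, 5% CO2; viability by CellTiter-Glo luminescence, normalized to controls.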

Row | Structure (SMILES) | cytotoxicity at 10 µM
1 | CC(C)Oc1cccc(C(=O)C2CCCN(C(=O)c3cncs3)C2)c1 (stereo not given) | 3.19%
2 | CN1CCN(S(=O)(=O)c2cccc(S(=O)(=O)C3CCS(=O)(=O)C3)c2)CC1 (stereo not given) | 6.29%
3 | Cc1cc(C)nc(N2CCC(C(=O)Nc3n[nH]c(C)n3)CC2)n1 | 8.78%
4 | COc1ccc2c(ccn2CCC(=O)Nc2n[nH]c(CC(C)C)n2)c1 | 8.29%
5 | O=C(NCC(O)(c1ccco1)C1CC1)c1c(F)cccc1Cl (stereo not given) | -2.69%
6 | O=C(c1ccc2[nH]cnc2c1)N1CCC(Oc2cccnc2)CC1 | -12.8%
7 | CCN1CC2(CC1=O)CN(C(=O)C(C)C)CCN(S(C)(=O)=O)C2 (stereo not given) | -4.54%
8 | O=C(C1CCOCC1)N1C[C@@H]2OCCN(CCN3CCCC3)[C@@H]2C1 | -3.83%
9 | CC(=O)NCC(=O)N1Cc2nc(COCc3csc(C)n3)oc2C1 | 0.503%
10 | Cc1nc(-c2noc3ccc(C(=O)NCCN4CCOCC4)cc23)cs1 | 4.19%
11 | Cn1cc(CN2CC[C@H]3C[C@@H](c4nc(C5CC5)cs4)O[C@@H]3C2)cn1 | 8.84%
12 | CC(C)Cc1nnc2sc(-c3cc(C(C)C)n[nH]3)nn12 | 8.08%
13 | CNc1nc2c(s1)C(c1ccccc1F)CC(=O)N2 (stereo not given) | 4.43%
14 | O=C(O)CCC(=O)Nc1nn(Cc2ccc(F)cc2)cc1Cl | 13.8%
15 | Cc1nn(COc2cccc(F)c2)c(C)c1NC(=O)C1CC1 | 5.62%
16 | COc1ccccc1CNC(=O)c1[nH]ncc1Cl | 1.72%
17 | Cc1noc(C)c1-c1cncc(C2CCCN2Cc2ncc[nH]2)n1 (stereo not given) | -8.89%
18 | O=C(Cc1ccsc1)N1CCCCC1c1ccn2ccnc2n1 (stereo not given) | -9.91%
19 | Cc1cccc(Oc2nccnc2C2CCN(C(=O)C(C)(C)N)CC2)c1 | -9.44%
20 | O=C(CO)N1CCC(c2cncc(-c3cccc(Cl)c3)n2)CC1 | -0.105%
21 | Cc1ccc(Nc2nccc(C3CN(CC(N)=O)C3)n2)nc1 | -1.91%
22 | Clc1ccc(CN2CCC3(CC2)CC(c2cccnc2)=NO3)cc1 | 17.5%

Row | Structure (SMILES) | cytotoxicity at 10 µM
23 | O=C(Nc1ccccc1)N1CCn2c(nnc2C2CCCN2)C1 (stereo not given) | 2.91%
24 | O=C1Nc2ccccc2CN(CC2CC2)C12CCNC2 (stereo not given) | 6.09%
25 | COc1cc(Br)c(CNC(C)c2nnc3n2CCC3)cc1OC (stereo not given) | -43.2%
26 | COc1ccc2c(c1)CC(NCc1cccc(CO)c1)CC2 (stereo not given) | -51.8%
27 | Cc1c(C(=O)N2CCS(=O)(=O)CC2)nnn1-c1ccc2ncccc2c1 | -5.82%
28 | Cc1ccnc(N2CCCC(c3nncn3C3CC3)C2)n1 (stereo not given) | -5.45%
29 | CCC(=O)NCC(=O)N(C)C(c1ccc(Cl)cc1)c1cccnc1 (stereo not given) | 3.88%
30 | NC(=O)CCN(CC(=O)NCc1cccs1)c1ccc(F)cc1 | 8.75%
31 | Cc1ccc(C(=O)OC(C)Cn2cccn2)c(=O)[nH]1 (stereo not given) | 3.35%
32 | CCSCc1ccc(C(=O)N2CCCN(CC)CC2)cc1 | -5.95%
33 | COC(=O)CSCc1noc(-c2ccc(Cl)cc2)n1 | 1.94%
34 | Cn1cc(C(=O)Nc2ccc(CN3CCOCC3)cn2)cn1 | 6.95%
35 | CC(C)OCCNC1(c2ccc(F)cc2)CCOCC1 | -4.78%
36 | COc1ccc(CNC(=O)N(C)CC(C)(C)O)cc1OC | 6.89%
37 | CCc1nc2n(n1)CC(NCc1nc(C)c(C)o1)CC2 (stereo not given) | -11%
38 | Cc1nn(C)cc1C(=O)NC(CC(C)C)C(=O)Nc1cc[nH]n1 (stereo not given) | -2.33%
39 | CCCn1cc(NC(=O)c2ccc(N(C)CC)cc2)ccc1=O | -0.704%
40 | O=C(C1SCCc2sccc21)N1CCN(CC(F)F)CC1 (stereo not given) | -4.5%
41 | CN(C)C(=O)c1cccc(NC(=O)CN2CCCCC2C2OCCO2)c1 (stereo not given) | -6.95%
42 | CCOc1ccc(CNC(C)c2cccc(S(=O)(=O)NC)c2)cc1 (stereo not given) | 16.1%
43 | Cc1cc2n(n1)CC(CNC1CCN(C(=O)C3CC3)CC1)CN2 (stereo not given) | 5.17%
44 | CC(C)(C)S(=O)(=O)CCNC(=O)c1cnc(-c2ccccc2)nc1 | 2.92%

Row | Structure (SMILES) | cytotoxicity at 10 µM
45 | CSCC(C)(O)CNC(=O)c1ccc(F)cc1Br (stereo not given) | 0.369%
46 | COc1ccc(CC(=O)NC2CCc3nc(C)cn3C2)cc1 (stereo not given) | 9.55%
47 | CC(C(=O)N1CCCC1)N1CCCN(C(=O)Oc2ccccc2)CC1 (stereo not given) | 3.4%
48 | COCCN(CC(C)C)C(=O)c1cccc(Nc2cnccn2)c1 | -9.59%
49 | Clc1ccc2cccnc2c1CN1CCn2c(nnc2C2CC2)C1 | -2.19%
50 | CC(C)(CO)CCCNC(=O)NC1(C)Cc2ccccc2C1 | -1%
51 | COc1ccc(NC(=O)c2ccccc2NCc2ncnn2C)cc1 | 2.06%
52 | CC1CN(C)CCN1C(=O)Nc1nc(-c2cccn2C)cs1 (stereo not given) | -2.38%
53 | Cc1ncsc1CNC(=O)N(Cc1ccccc1)CC(C)(C)O | -10.2%
54 | CCNC(=O)CN(CC)Cc1nc2c(F)cccc2n1CC | 9.57%
55 | COc1ccc2nc(C)c(C(=O)NCCN3CCS(=O)(=O)CC3)cc2c1 | -15.2%
56 | CC(Sc1nnc(C2CC2)n1CC(N)=O)c1ccc(F)cc1F (stereo not given) | -1.7%
57 | CO[C@H]1CC[C@H]2[C@H]1OCCN2C(=O)c1nn(C)c2ccccc12 | 5.33%
58 | COc1ccc(CN2Cc3cn(C)nc3C(COCC3CC3)C2)cc1 (stereo not given) | -78.5%
59 | COCC(=O)N1CCC2(CCCN(Cc3cnn(C)c3)C2)C1 (stereo not given) | -73.3%
60 | CCNc1nc(-c2cccnc2)c(-c2ccnc(NS(C)(=O)=O)n2)s1 | -12.3%
61 | CCn1nc(CC(C)C)cc1C(=O)NCc1c(C)cc(C)nc1OC | 1.66%
62 | CNC(=O)c1n[nH]c2c1C(c1cccc3nsnc13)CC(=O)N2 (stereo not given) | -13%
63 | O=C(NCCc1noc(C2CCCC2)n1)c1cn2ccsc2n1 | -0.454%
64 | Cc1cnc(NCC(C)(C)N2CCN(C)CC2)nc1 | -4.52%
65 | CCn1c(C)nnc1SCCNC(=O)Cn1cnc2ccccc2c1=O | 8.28%
66 | O=C(O)c1cc(-c2cccnc2)cc(S(=O)(=O)NCc2ccccn2)c1 | -49.9%

Row | Structure (SMILES) | cytotoxicity at 10 µM
67 | CCCc1nc(N2CCCC3(CCNC3)C2)c2cnn(C)c2n1 (stereo not given) | -47.8%
68 | CO[C@H]1CN(C(=O)c2cc3ccccc3[nH]2)CC[C@H]1N | 11%
69 | Cn1ncc(N2CCOC(CCNC(=O)N3CCCCC3)C2)cc1=O (stereo not given) | -1.25%
70 | COc1ccccc1CC(=O)N1CCCC(c2nccn2CC(N)=O)C1 (stereo not given) | 12.9%
71 | Cc1cc(C)nc(CN(C)C(=O)c2ccccc2C2CCNC2)c1 (stereo not given) | 1.64%
72 | O=C(c1ccc(C2CCCN2)s1)N1CCC2(CCCO2)CC1 (stereo not given) | -7.13%
73 | Cc1cccc(C(C(=O)NCc2csc(-c3ncccn3)n2)N(C)C)c1 (stereo not given) | 2.14%
74 | CCN(c1ccc(C(=O)N2CCC(C(N)=O)CC2)cc1)S(=O)(=O)CC | 11.6%
75 | COc1ccc(-c2cccc3c2OC(CN)C3)cc1F (stereo not given) | -51.4%
76 | c1cc2c(cc1Cn1cc(C3CCOC3)nn1)CCCO2 (stereo not given) | 2.03%
77 | Cc1nsc(NC(=O)NC2CCN(C)CC2)n1 | -10.7%
78 | Cc1ncsc1CCC(=O)N1CCCC[C@H](N(C)C)C1 | -22.5%
79 | CCn1ccnc1CN1C[C@@H](CN2CCCC2)[C@@H](CO)C1 | -9.96%
80 | CC(=O)c1ccc(OCC(C)O)cc1O (stereo not given) | -8.02%
81 | Cc1cc(-n2cncn2)n2ncnc2n1 | -4.05%
82 | CCOc1cccc(CNC2CCCN(Cc3noc(C)n3)C2)c1 (stereo not given) | -2.3%
83 | CCOCCN1CCN(Cc2coc(-c3cccc(F)c3)n2)CC1 | -2.87%
84 | CCOc1ccc(Cl)c(C(=O)N2CCCN(CC(N)=O)CC2)n1 | -1.26%
85 | O=C1COc2cc(C(=O)NS(=O)(=O)c3cccc(Cl)c3)ccc2N1 | -4.01%
86 | O=C(NCCNc1cnccn1)N1CCCCCC1 | -3.33%
87 | CC(=O)NCCNC(=O)CNC1CCCN(c2ccc(C)nn2)C1 (stereo not given) | 3.47%
88 | CCOc1ncccc1CNCc1c(C)nn(C)c1N(C)C | -1.35%

Row | Structure (SMILES) | cytotoxicity at 10 µM
89 | CC(=O)N1CCCN(C(=O)c2cnn(-c3ccccc3Cl)c2)CC1 | -11.4%
90 | c1ccc2oc(CCCN3CCOC(Cn4cncn4)C3)nc2c1 (stereo not given) | 1.52%
91 | Cc1nn(C)c(C)c1NC(=O)CN1CCOC(Cn2cccn2)C1 (stereo not given) | -1.81%
92 | Cc1cncc(C(=O)N2CCCCC2c2nc(C)cs2)c1 (stereo not given) | -3.66%
93 | CCOc1ccccc1C(=O)NS(=O)(=O)c1ccc2c(c1)OCCCO2 | 5.04%
94 | Cc1cc(C2CCCN(C(=O)c3c(C)nn4cccnc34)C2)n[nH]1 (stereo not given) | -0.457%
95 | Cc1cccc(CN2C(=O)C[C@@H]3[C@@H]2CCN3Cc2ccsc2)n1 | -6.63%
96 | COCCN1C[C@@H]2COC[C@@H](CC(=O)NCc3cccnc3)[C@@H]2C1 | 12%
97 | c1ccc(CN2CCc3ncnc(N4CCCC4)c3CC2)nc1 | -8.35%
98 | CCOc1ccccc1C(=O)N1CCCC1c1ncc2c(n1)CCNC2 (stereo not given) | 8.3%
99 | Cc1cc(C)cc(CN2C[C@H]3COC[C@H](N4CCN(C)CC4)[C@H]3C2)c1 | -93.7%
100 | O[C@@H]1CCN(CC2CCOC2)[C@H]1Cc1ccccc1 (stereo not given in full) | -7.98%
101 | c1coc(CN2CCO[C@H]3[C@H](OCC4CCCC4)CC[C@@H]32)c1 | 19.7%
102 | CN(C)C(=O)CO[C@H]1CN(Cc2ccc3c(c2)OCO3)[C@@H]2COC[C@H]12 | 5.9%
103 | CCN(CC)S(=O)(=O)N1CC[C@H](c2ccccc2)[C@H]2NCCCC[C@H]21 | -39.5%
104 | CN1C[C@@H](COCC2CC2)[C@H]2CCN(Cc3ccco3)CC[C@H]2C1=O | -4.6%
105 | Cc1ccoc1C(=O)N1CC[C@H]2[C@H](C[C@@H](CN3CCCC3)N2C)C1 | 4.42%
106 | CN(C)C(=O)c1cnc2n1CCN(Cc1cccnc1)C2 | -67%
107 | CN(C)c1ncc2c(n1)C1(CCN(CC3CC3)C1)COC2 (stereo not given) | -12.9%
108 | CN(Cc1ccccn1)C1CC2(CCN(Cc3ccccn3)CC2)C1 | -87%
109 | Cc1ncnc2c1CCN(C(=O)CN(C)C)CC2 | 0.964%
110 | c1csc(CN2Cc3[nH]nc(COCC4CC4)c3C2)c1 | 6.22%
